Assays:
[1] = biological target: T1, Serine/threonine-protein kinase RIO1 (Homo sapiens) (UniProt Q9BRS2); test: Competitive binding affinity to RIOK1 (unknown origin) at 10 uM in presence of ATP relative to control
T1 sequence (whole entry): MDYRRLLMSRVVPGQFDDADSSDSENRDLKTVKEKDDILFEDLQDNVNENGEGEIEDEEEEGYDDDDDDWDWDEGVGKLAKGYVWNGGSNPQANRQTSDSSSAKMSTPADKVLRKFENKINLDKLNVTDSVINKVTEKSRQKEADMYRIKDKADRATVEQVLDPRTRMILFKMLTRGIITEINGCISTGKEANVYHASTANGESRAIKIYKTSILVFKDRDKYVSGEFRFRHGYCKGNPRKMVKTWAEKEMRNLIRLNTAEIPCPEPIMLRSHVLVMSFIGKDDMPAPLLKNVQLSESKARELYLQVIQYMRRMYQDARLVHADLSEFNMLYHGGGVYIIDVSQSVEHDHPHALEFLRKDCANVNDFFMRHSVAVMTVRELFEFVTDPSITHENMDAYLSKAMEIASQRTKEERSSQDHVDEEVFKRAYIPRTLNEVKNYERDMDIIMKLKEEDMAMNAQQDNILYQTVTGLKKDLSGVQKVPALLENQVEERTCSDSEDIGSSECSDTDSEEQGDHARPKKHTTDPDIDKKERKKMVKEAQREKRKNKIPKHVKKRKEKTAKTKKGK

[2] = biological target: ALK tyrosine kinase receptor (Homo sapiens) (UniProt Q9UM73); test: Competitive binding affinity to ALK (unknown origin) at 10 uM in presence of ATP relative to control
ALK tyrosine kinase receptor (Homo sapiens), sequence (Q9UM73 19-1620 limits assumed): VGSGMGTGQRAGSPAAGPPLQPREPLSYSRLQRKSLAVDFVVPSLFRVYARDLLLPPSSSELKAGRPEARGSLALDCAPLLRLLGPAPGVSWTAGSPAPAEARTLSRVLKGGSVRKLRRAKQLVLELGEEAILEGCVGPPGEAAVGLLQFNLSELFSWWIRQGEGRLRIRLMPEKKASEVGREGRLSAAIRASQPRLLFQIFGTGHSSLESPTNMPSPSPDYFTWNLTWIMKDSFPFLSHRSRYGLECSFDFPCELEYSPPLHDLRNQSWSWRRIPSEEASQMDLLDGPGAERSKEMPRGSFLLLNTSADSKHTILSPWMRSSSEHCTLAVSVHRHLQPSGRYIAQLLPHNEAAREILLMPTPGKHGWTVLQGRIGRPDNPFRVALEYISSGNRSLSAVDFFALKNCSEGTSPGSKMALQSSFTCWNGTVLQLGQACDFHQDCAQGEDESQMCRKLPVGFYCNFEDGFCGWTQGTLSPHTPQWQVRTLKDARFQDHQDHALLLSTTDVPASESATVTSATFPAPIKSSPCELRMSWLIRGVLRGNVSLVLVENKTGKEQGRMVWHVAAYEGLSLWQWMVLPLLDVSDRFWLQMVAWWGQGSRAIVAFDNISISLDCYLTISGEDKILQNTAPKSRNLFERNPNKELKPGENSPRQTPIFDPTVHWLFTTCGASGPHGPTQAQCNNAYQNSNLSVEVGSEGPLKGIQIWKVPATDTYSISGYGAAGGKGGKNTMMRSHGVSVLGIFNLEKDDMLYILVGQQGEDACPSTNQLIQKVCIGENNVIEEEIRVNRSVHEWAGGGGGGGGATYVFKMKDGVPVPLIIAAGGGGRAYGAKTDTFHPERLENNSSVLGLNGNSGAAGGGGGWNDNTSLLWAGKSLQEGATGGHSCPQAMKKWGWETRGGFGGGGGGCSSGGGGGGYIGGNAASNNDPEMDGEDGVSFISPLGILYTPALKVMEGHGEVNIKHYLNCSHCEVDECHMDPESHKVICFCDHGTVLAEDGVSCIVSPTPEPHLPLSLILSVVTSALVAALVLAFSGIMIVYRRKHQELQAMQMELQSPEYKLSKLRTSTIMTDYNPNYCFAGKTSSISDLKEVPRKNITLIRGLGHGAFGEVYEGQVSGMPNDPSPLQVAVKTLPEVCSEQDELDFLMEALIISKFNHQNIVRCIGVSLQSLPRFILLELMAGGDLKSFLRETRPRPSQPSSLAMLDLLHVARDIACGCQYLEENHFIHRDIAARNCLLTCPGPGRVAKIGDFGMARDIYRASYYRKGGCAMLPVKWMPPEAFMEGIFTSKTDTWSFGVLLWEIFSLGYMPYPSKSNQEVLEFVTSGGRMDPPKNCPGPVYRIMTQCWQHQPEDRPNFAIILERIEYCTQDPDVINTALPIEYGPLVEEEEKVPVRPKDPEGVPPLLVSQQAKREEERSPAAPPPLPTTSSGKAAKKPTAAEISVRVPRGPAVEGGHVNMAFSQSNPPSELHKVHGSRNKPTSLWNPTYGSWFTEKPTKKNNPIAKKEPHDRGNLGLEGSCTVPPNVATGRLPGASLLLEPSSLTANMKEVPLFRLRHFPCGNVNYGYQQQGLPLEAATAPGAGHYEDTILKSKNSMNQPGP

[3] = biological target: Macrophage colony-stimulating factor 1 receptor (Homo sapiens) (UniProt P07333); test: Competitive binding affinity to CSF1R (unknown origin) at 10 uM in presence of ATP relative to control
In short: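 In vitro ATP-site competition binding assay across a diverse panel of 128 kinases, with each compound tested at a single concentration. Kinase binding is expressed relative to control.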

[4] = species on record: Homo sapiens; test: Competitive binding affinity to EGFR L747 to E749 deletion mutant, A750P mutant (unknown origin) at 10 uM in presence of ATP relative to control
[5] = biological target: Tyrosine-protein kinase receptor Tie-1 (Homo sapiens) (UniProt P35590); test: Competitive binding affinity to TIE1 (unknown origin) at 10 uM in presence of ATP relative to control
Tyrosine-protein kinase receptor Tie-1 (Homo sapiens), sequence (P35590 whole entry): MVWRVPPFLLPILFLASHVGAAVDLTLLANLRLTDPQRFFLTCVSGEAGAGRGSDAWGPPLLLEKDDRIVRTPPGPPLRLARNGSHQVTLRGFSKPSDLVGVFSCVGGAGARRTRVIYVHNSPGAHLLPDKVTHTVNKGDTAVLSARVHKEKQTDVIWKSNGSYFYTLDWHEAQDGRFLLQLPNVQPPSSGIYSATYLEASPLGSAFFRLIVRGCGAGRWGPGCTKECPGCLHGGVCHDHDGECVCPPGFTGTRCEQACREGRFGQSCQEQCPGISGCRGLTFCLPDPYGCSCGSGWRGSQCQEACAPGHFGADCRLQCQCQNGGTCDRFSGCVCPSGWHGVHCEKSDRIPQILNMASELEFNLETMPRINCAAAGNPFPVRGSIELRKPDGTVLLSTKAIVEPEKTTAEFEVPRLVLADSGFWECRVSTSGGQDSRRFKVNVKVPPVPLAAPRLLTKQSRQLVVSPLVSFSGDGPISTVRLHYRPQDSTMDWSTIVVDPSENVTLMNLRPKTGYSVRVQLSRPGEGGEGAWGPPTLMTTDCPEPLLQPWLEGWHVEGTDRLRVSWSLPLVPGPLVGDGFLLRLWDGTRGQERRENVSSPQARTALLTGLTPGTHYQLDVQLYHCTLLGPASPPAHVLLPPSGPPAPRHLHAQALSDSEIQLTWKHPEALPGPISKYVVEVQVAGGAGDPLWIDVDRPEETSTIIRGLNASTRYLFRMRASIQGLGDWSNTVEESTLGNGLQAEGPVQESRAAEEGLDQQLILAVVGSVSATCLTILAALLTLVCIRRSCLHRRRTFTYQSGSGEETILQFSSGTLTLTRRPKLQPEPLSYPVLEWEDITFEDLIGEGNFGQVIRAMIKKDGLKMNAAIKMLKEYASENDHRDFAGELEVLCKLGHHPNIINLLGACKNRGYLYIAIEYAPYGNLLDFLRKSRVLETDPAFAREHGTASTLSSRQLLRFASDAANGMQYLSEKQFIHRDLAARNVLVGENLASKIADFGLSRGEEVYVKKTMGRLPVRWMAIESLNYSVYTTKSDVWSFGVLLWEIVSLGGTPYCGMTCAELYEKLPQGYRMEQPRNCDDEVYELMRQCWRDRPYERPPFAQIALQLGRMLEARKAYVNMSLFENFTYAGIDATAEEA

[6] = biological target: TGF-beta receptor type-2 (Homo sapiens) (UniProt P37173); test: Competitive binding affinity to TGFBR2 (unknown origin) at 10 uM in presence of ATP relative to control
TGF-beta receptor type-2 (Homo sapiens), sequence (P37173 whole entry): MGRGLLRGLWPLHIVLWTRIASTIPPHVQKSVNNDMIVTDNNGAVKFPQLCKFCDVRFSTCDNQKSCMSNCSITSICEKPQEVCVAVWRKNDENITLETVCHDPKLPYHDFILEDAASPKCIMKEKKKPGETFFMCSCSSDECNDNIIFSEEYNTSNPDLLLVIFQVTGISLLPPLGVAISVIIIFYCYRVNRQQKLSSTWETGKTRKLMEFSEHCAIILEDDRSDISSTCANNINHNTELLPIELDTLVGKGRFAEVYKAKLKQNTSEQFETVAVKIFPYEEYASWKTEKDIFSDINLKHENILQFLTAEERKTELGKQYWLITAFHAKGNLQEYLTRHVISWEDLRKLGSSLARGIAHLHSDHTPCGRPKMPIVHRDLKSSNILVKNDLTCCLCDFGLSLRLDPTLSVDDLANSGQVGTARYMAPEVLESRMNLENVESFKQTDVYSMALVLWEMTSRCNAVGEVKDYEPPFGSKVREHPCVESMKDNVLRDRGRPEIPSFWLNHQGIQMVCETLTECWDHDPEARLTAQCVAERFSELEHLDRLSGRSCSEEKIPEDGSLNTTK

[7] = biological target: Protein kinase C theta type (Homo sapiens) (UniProt Q04759); test: Competitive binding affinity to PRKCQ (unknown origin) at 10 uM in presence of ATP relative to control
Protein kinase C theta type (Homo sapiens), sequence (Q04759 whole entry, looked up, the tested form may be a part): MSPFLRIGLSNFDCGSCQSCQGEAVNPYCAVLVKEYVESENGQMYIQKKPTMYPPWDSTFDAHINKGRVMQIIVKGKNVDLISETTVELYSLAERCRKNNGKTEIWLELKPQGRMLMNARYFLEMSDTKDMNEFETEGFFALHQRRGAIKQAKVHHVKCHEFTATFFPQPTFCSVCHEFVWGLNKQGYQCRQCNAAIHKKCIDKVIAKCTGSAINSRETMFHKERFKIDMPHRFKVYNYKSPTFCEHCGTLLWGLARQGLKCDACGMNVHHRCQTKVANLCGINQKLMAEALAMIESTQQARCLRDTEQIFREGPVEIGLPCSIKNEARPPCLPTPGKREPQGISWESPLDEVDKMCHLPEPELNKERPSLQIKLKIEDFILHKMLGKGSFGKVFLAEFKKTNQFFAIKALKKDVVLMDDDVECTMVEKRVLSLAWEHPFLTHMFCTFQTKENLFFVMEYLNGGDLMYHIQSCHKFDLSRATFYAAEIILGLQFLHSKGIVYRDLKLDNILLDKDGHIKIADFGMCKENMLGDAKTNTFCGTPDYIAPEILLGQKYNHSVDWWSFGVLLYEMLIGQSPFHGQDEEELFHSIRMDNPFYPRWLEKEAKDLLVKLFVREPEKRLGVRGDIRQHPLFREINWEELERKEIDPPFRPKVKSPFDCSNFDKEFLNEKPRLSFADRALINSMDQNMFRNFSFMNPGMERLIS

[8] = biological target: Ribosomal protein S6 kinase alpha-4 (Homo sapiens) (UniProt O75676); test: Competitive binding affinity to RPS6KA4 kinase domain 2 (unknown origin) at 10 uM in presence of ATP relative to control
[9] = biological target: T2, Serine/threonine-protein kinase LATS1 (Homo sapiens) (UniProt O95835); test: Competitive binding affinity to LATS1 (unknown origin) at 10 uM in presence of ATP relative to control
T2 sequence (whole entry): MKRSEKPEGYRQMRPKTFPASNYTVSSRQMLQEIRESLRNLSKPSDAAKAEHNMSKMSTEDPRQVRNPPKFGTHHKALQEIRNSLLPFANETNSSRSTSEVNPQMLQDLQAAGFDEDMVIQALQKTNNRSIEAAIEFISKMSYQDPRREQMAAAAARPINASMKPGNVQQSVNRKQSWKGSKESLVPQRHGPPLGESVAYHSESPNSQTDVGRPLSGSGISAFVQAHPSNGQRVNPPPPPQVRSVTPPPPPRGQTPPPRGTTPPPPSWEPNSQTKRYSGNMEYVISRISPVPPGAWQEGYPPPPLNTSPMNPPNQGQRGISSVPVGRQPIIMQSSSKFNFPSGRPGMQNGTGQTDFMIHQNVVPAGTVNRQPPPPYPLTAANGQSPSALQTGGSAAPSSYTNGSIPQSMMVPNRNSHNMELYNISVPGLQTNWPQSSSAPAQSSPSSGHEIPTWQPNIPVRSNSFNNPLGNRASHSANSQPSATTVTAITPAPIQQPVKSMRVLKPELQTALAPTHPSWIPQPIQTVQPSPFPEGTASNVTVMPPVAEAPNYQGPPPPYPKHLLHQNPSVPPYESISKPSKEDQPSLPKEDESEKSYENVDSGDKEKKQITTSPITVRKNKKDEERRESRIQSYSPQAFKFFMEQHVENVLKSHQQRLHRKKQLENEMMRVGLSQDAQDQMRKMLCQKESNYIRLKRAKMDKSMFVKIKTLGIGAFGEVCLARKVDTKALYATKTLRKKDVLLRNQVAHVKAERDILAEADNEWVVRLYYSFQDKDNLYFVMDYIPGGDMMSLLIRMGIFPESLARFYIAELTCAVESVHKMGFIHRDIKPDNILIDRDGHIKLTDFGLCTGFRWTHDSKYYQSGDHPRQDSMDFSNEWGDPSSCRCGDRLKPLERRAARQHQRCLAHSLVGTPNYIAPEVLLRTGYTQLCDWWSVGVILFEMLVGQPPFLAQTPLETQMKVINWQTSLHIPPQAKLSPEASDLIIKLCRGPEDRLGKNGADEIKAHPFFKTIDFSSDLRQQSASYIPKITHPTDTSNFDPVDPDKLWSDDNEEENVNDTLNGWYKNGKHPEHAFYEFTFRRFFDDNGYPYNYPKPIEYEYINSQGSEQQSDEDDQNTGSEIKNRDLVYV

[10] = biological target: BDNF/NT-3 growth factors receptor (Homo sapiens) (UniProt Q16620); test: Competitive binding affinity to TRKB (unknown origin) at 10 uM in presence of ATP relative to control
[11] = biological target: Serine/threonine-protein kinase SIK1 (Homo sapiens) (UniProt P57059); test: Competitive binding affinity to SNF1LK (unknown origin) at 10 uM in presence of ATP relative to control
Serine/threonine-protein kinase SIK1 (Homo sapiens), sequence (P57059 whole entry): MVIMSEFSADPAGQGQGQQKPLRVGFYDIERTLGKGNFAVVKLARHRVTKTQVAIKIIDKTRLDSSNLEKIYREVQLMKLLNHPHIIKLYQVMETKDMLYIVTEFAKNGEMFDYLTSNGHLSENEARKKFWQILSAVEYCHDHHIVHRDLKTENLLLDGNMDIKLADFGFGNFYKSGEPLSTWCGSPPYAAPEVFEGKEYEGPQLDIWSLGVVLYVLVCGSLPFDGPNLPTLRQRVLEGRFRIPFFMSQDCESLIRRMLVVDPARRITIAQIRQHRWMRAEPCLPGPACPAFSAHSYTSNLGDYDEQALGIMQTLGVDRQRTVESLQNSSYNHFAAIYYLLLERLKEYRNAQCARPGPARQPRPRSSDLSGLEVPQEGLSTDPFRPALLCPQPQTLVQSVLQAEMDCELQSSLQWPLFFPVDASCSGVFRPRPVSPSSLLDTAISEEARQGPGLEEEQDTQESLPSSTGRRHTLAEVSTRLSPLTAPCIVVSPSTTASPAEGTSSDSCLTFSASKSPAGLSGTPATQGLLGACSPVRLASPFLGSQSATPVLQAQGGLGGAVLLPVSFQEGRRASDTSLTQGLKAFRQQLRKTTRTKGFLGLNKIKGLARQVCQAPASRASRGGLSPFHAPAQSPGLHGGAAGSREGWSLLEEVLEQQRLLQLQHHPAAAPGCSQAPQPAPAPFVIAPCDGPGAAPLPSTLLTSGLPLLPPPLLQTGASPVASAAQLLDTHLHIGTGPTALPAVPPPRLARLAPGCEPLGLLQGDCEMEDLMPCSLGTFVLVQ

[12] = biological target: T3, Serine/threonine-protein kinase 17B (Homo sapiens) (UniProt O94768); test: Competitive binding affinity to STK17B (unknown origin) at 10 uM in presence of ATP relative to control
T3 sequence (whole entry): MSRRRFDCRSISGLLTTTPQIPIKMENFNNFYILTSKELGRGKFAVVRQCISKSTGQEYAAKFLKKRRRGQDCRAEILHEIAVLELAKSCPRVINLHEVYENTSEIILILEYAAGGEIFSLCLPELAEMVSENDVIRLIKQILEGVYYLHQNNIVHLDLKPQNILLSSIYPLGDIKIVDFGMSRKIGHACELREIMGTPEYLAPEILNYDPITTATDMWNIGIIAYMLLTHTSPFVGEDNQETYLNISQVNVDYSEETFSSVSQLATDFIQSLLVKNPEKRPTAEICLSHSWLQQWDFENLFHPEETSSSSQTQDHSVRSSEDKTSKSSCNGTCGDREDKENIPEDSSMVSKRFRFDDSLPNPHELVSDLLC

Q: Which results are given for `O[C@H]1CC[C@H](Nc2nccc(-n3nnc4ccccc43)n2)CC1`?
A: inhibition [1]: < 50%; inhibition [2]: 66%; inhibition [3]: < 50%; inhibition [4]: < 50%; inhibition [5]: < 50%; inhibition [6]: 96%; inhibition [7]: < 50%; inhibition [8]: 94%; inhibition [9]: < 50%; inhibition [10]: < 50%; inhibition [11]: < 50%

Q: `N[C@H]1CC[C@H](Nc2nccc(-n3nnc4ccccc43)n2)CC1` was tested. Which inhibition [12] did it give?
A: Its inhibition is 92%.

Q: With `O=C([C@H]1CC[C@H](Nc2nccc(-n3nnc4ccccc43)n2)CC1)N1CCOCC1` as the molecule, how does the inhibition [12] read?
A: Its inhibition is less than 50%.

Q: What does the source list for `O[C@H]1CC[C@H](Nc2nccc(-n3ncc4ccccc43)n2)CC1`?
A: inhibition [1]: < 50%; inhibition [2]: 78%; inhibition [3]: 74%; inhibition [4]: < 50%; inhibition [5]: < 50%; inhibition [6]: < 50%; inhibition [7]: < 50%; inhibition [8]: < 50%; inhibition [9]: < 50%; inhibition [10]: < 50%; inhibition [11]: < 50%

Q: `O[C@H]1CC[C@H](Nc2nccc(-c3n[nH]c4ccccc34)n2)CC1` was tested. Which inhibition [12] did it give?
A: The inhibition was 99%.

Q: What about the inhibition [2] of the same molecule?
A: Its inhibition is 100%.

Q: And the inhibition [3]?
A: Its inhibition is 97%.

Q: And the inhibition [4]?
A: The inhibition was less than 50%.

Q: And the inhibition [10]?
A: Its inhibition is 100%.

Q: With `O[C@H]1CC[C@H](Nc2nccc(-n3ccc4ccccc43)n2)CC1` as the molecule, how does the inhibition [1] read?
A: Its inhibition is less than 50%.

Q: What about the inhibition [2] of the same molecule?
A: The inhibition was less than 50%.

Q: And the inhibition [3]?
A: Its inhibition is less than 50%.

Q: And the inhibition [4]?
A: The inhibition was less than 50%.

Q: What about the inhibition [5] of the same molecule?
A: The inhibition was less than 50%.

Q: What about the inhibition [6] of the same molecule?
A: Its inhibition is less than 50%.

Q: And the inhibition [7]?
A: The inhibition was less than 50%.

Q: What about the inhibition [8] of the same molecule?
A: The inhibition was less than 50%.

Q: What about the inhibition [9] of the same molecule?
A: Its inhibition is less than 50%.

Q: And the inhibition [10]?
A: Its inhibition is less than 50%.

Q: What about the inhibition [11] of the same molecule?
A: Its inhibition is less than 50%.

Reference: ChEMBL document CHEMBL2424622, “Development of amino-pyrimidine inhibitors of c-Jun N-terminal kinase (JNK): kinase profiling guided optimization of a 1,2,3-benzotriazole lead” (Bioorg Med Chem Lett, 2013)
